Assay results published in PMC10793096 (Acta Pharmaceutica Sinica. B, 2023).
Where two headings read alike, the source gives them in different places.

Assays:
[1] = test system: CT26 (murine colon carcinoma) cell line; test: Colorimetric MTT cytotoxicity assay, CT26; format: cell-based
[2] = test system: MCF-7 (human breast adenocarcinoma) cell line; test: Colorimetric MTT cytotoxicity assay, MCF-7; format: cell-based; conditions: for IC50: Homo sapiens
[3] = test system: MRC-5 (human lung fibroblasts, non-cancerous); test: Colorimetric MTT cytotoxicity assay, MRC-5; format: cell-based; conditions: MRC5, 72 h, read-out: IC50 MRC-5
How it was run: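 MRC-5 cells from ATCC, trypsinized, seeded at 6000 cells/well (6 × 10^4 cells/mL), grown 24 h, then exposed 72 h to test compound serially diluted in complete medium. Medium replaced with MTT in media (5 mg/mL) for 45 min; formazan dissolved in DMSO, OD at 570 nm. T/C versus untreated cells; IC50 interpolated from concentration-effect curves; ≥3 independent experiments, triplicates per concentration.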

[4] = test system: MRC-5 (human lung fibroblasts, non-cancerous); conditions: read-out: IC50 MRC-5; taken from the literature; cited from earlier work

For `C=C(C)[C@H]1CC[C@@]2(C)CC[C@]3(C)C[C@H]4[C@@H](C)CC(=O)[C@H]4/C(C=O)=C\C[C@H]3[C@H]12` [compound 1, Variecolin], the “SF CT26 (selectivity factor)” value ([1]; IC50(MRC-5)/IC50(CT26)) was 1.1, the IC50 ([1]; Mus musculus, CT26, 72 h, read-out: IC50 CT26) was 1 ± 0.3 µM and the IC50 ([2]; MCF7, 72 h, read-out: IC50 MCF-7) was 1.4 ± 0.3 µM. For the same compound, the IC50 ([2]; MCF7, read-out: IC50s in both cancer cell lines) was 1 to 8 µM, the “SF MCF-7 (selectivity factor)” value ([2]; IC50(MRC-5)/IC50(MCF-7)) was 0.8 and the IC50 [3] was 1.1 ± 0.2 µM.
For `CC(=O)O[C@H]1C(=O)[C@@]2(C)[C@H]([C@H](OC(=O)c3ccccc3)[C@]3(O)C[C@H](OC(=O)[C@H](O)[C@@H](NC(=O)c4ccccc4)c4ccccc4)C(C)=C1C3(C)C)[C@]1(OC(C)=O)CO[C@@H]1C[C@@H]2O` [Paclitaxel], the IC50 [4] is given as 0.00261 µM.
